From ChEMBL document CHEMBL5724801, “EUbOPEN Chemogenomics Library - Multiplex” (2024)
Several values for one entry are separate records, joined by “and”; a condition that tells them apart may be missing. Equal values may be shown once.

Test system: HEK-293T
Assay: Multiplex assay against HEK293T
Format: toxicity, cell-based
Conditions: human
In short: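 Live cells were stained at seeding with Hoechst33342, BioTracker Green Microtubule Cytoskeleton Dye, MitoTracker Red and Annexin V Alexa Fluor 680, then imaged on a CQ1 microscope at 37°C and 5% CO2 after compound addition. CellPathfinder machine-learning gating split cells into Hoechst high-intensity objects or normal cells. Normal cells were split into healthy, pyknosed or fragmented nuclei, and pyknosed cells into mitotic or apoptotic. Tubulin, mitochondrial-mass and membrane-permeability phenotypes are per cents of healthy-nucleus cells.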

[1] = 12 h, 1 µM, compound concentration 1 uM
[2] = 12 h, 10 µM, compound concentration 10 uM
[3] = 24 h, 1 µM, compound concentration 1 uM
[4] = 24 h, 10 µM, compound concentration 10 uM
[5] = 48 h, 1 µM, compound concentration 1 uM
[6] = 48 h, 10 µM, compound concentration 10 uM

## CN1[C@@H](CC(=O)c2ccccc2)CCC[C@H]1C[C@H](O)c1ccccc1.Cl [LOBELINE HYDROCHLORIDE]
[1]
  Population Apoptotic (%): 5.84% and 10.26%
  Population Fragmented Nuclei (%): 1.05% and 2.84%
  Population Hoechst High Intensity Objects (%): 0.52% and 0%
  Population Membrane Permeable-Phenotype (%): 0%
  Population Mitochondria Different-Phenotype (%): 33.04% and 30%
  Population Mitotic Cells (%): 94.16% and 89.74%
  Population Normal (%): 99.48% and 100%
  Population Pyknosed Nuclei (%): 40.31% and 82.98%
  Total Cell Count: 384 and 141
[2]
  Population Apoptotic (%): 13.08% and 13.61%
  Population Fragmented Nuclei (%): 4.88% and 1.1%
  Population Healthy Nuclei (%): 49.83% and 17.68%
  Population Hoechst High Intensity Objects (%): 0% and 0.55%
  Population Membrane Permeable-Phenotype (%): 0.7% and 0%
  Population Mitochondria Different-Phenotype (%): 17.48% and 37.5%
  Population Mitotic Cells (%): 86.92% and 86.39%
  Population Normal (%): 100% and 99.45%
  Population Pyknosed Nuclei (%): 45.3% and 81.22%
  Total Cell Count: 287 and 182
[3]
  Population Apoptotic (%): 12.24% and 13.68%
  Population Fragmented Nuclei (%): 2.04% and 2.68%
  Population Healthy Nuclei (%): 74.92% and 33.56%
  Population Hoechst High Intensity Objects (%): 0%
  Population Membrane Permeable-Phenotype (%): 1.67% and 0%
  Population Mitochondria Different-Phenotype (%): 11.3% and 14%
  Population Mitotic Cells (%): 87.76% and 86.32%
  Population Normal (%): 100%
  Population Pyknosed Nuclei (%): 23.04% and 63.76%
  Population Tubulin-Different-Phenotype (%): 10.46% and 6%
[4]
  Population Apoptotic (%): 16.35% and 24.8%
  Population Fragmented Nuclei (%): 2.39% and 1.53%
  Population Healthy Nuclei (%): 69.95% and 34.69%
  Population Hoechst High Intensity Objects (%): 0%
  Population Membrane Permeable-Phenotype (%): 1.52% and 1.47%
  Population Mitochondria Different-Phenotype (%): 18.63% and 22.06%
  Population Mitotic Cells (%): 83.65% and 75.2%
  Population Normal (%): 100%
  Population Pyknosed Nuclei (%): 27.66% and 63.78%
  Population Tubulin-Different-Phenotype (%): 12.55% and 11.76%
  Total Cell Count: 376 and 196
[5]
  Population Apoptotic (%): 7.27% and 13.92%
  Population Fragmented Nuclei (%): 2.75% and 1.71%
  Population Healthy Nuclei (%): 84.62% and 53.14%
  Population Hoechst High Intensity Objects (%): 0%
  Population Membrane Permeable-Phenotype (%): 5.33% and 1.08%
  Population Mitochondria Different-Phenotype (%): 11.75% and 19.35%
  Population Mitotic Cells (%): 92.73% and 86.08%
  Population Normal (%): 100%
[6]
  Population Fragmented Nuclei (%): 2.84% and 1.89%
  Population Healthy Nuclei (%): 86.48% and 58.49%
  Population Hoechst High Intensity Objects (%): 0% and 0.75%
  Population Membrane Permeable-Phenotype (%): 2.5% and 0%
  Population Mitochondria Different-Phenotype (%): 30.22% and 37.42%
  Population Mitotic Cells (%): 94.68% and 75.24%
  Population Normal (%): 100% and 99.25%

## Nc1nc(CC(=O)Nc2ccc(CCNC[C@H](O)c3ccccc3)cc2)cs1 [MIRABEGRON]
[1]
  Population Apoptotic (%): 22% and 55%
  Population Fragmented Nuclei (%): 5% and 8%
  Population Healthy Nuclei (%): 84% and 80%
  Population Hoechst High Intensity Objects (%): 5%
  Population Membrane Permeable-Phenotype (%): 0%
  Population Mitochondria Different-Phenotype (%): 45% and 56%
  Population Mitotic Cells (%): 77% and 44%
  Population Normal (%): 94%
  Population Pyknosed Nuclei (%): 10% and 11%
  Population Tubulin-Different-Phenotype (%): 19%
  Total Cell Count: 455 and 332
[2]
  Population Apoptotic (%): 32% and 44%
  Population Fragmented Nuclei (%): 5% and 11%
  Population Healthy Nuclei (%): 77% and 74%
  Population Hoechst High Intensity Objects (%): 7% and 8%
  Population Membrane Permeable-Phenotype (%): 0%
  Population Mitochondria Different-Phenotype (%): 51% and 64%
  Population Mitotic Cells (%): 67% and 56%
  Population Normal (%): 92% and 91%
  Population Pyknosed Nuclei (%): 17% and 14%
  Population Tubulin-Different-Phenotype (%): 41% and 29%
  Total Cell Count: 423 and 388
[3]
  Population Apoptotic (%): 28% and 27%
  Population Fragmented Nuclei (%): 10% and 8%
  Population Healthy Nuclei (%): 80% and 83%
  Population Hoechst High Intensity Objects (%): 2% and 3%
  Population Membrane Permeable-Phenotype (%): 0%
  Population Mitochondria Different-Phenotype (%): 30% and 41%
  Population Mitotic Cells (%): 71% and 72%
  Population Normal (%): 97% and 96%
  Population Pyknosed Nuclei (%): 9% and 7%
  Population Tubulin-Different-Phenotype (%): 14% and 13%
  Total Cell Count: 635 and 390
[4]
  Population Apoptotic (%): 31% and 35%
  Population Fragmented Nuclei (%): 8% and 9%
  Population Healthy Nuclei (%): 77% and 82%
  Population Hoechst High Intensity Objects (%): 4% and 5%
  Population Membrane Permeable-Phenotype (%): 0%
  Population Mitochondria Different-Phenotype (%): 32% and 49%
  Population Mitotic Cells (%): 68% and 64%
  Population Normal (%): 95% and 94%
  Population Pyknosed Nuclei (%): 13% and 7%
  Population Tubulin-Different-Phenotype (%): 23%
  Total Cell Count: 552 and 524
[5]
  Population Apoptotic (%): 18% and 28%
  Population Fragmented Nuclei (%): 13% and 17%
  Population Healthy Nuclei (%): 80% and 76%
  Population Hoechst High Intensity Objects (%): 1% and 0%
  Population Membrane Permeable-Phenotype (%): 1%
  Population Mitochondria Different-Phenotype (%): 14% and 21%
  Population Mitotic Cells (%): 81% and 71%
  Population Normal (%): 98% and 99%
  Population Pyknosed Nuclei (%): 5%
  Population Tubulin-Different-Phenotype (%): 10%
  Total Cell Count: 1141 and 662
[6]
  Population Apoptotic (%): 26% and 28%
  Population Fragmented Nuclei (%): 12%
  Population Healthy Nuclei (%): 78% and 80%
  Population Hoechst High Intensity Objects (%): 3% and 2%
  Population Membrane Permeable-Phenotype (%): 0%
  Population Mitochondria Different-Phenotype (%): 25% and 30%
  Population Mitotic Cells (%): 73% and 71%
  Population Normal (%): 96% and 97%
  Population Pyknosed Nuclei (%): 8% and 6%
  Population Tubulin-Different-Phenotype (%): 16% and 15%
  Total Cell Count: 818 and 750
